Reference: ChEMBL document CHEMBL3822380, “Simple avarone mimetics as selective agents against multidrug resistant cancer cells” (Eur J Med Chem, 2016)
Converted amounts (≈) assume the structure as drawn. The source made the active and inactive calls.

Tests used:
NCI-H460 [1] = assay: Induction of apoptosis in human NCI-H460 cells assessed as live cells at 25 uM after 72 hrs by annexin-V/propidium iodide staining-based flow cytometric analysis (reference value: 98.3%); type: functional
NCI-H460 [2] = assay: Induction of apoptosis in human NCI-H460 cells assessed as early apoptotic cells at 25 uM after 72 hrs by annexin-V/propidium iodide staining-based flow cytometric analysis (reference value: 0.3%); type: functional
NCI-H460 [3] = assay: Induction of apoptosis in human NCI-H460 cells assessed as late apoptotic/necrotic cells at 25 uM after 72 hrs by annexin-V/propidium iodide staining-based flow cytometric analysis (reference value: 0.2%); type: functional
NCI-H460 [4] = assay: Induction of apoptosis in human NCI-H460 cells assessed as dead cells at 25 uM after 72 hrs by annexin-V/propidium iodide staining-based flow cytometric analysis (reference value: 1.2%); type: functional
NCI-H460 [5] = assay: Induction of apoptosis in multidrug resistant human NCI-H460 cells assessed as live cells at 25 uM after 72 hrs by annexin-V/propidium iodide staining-based flow cytometric analysis (reference value: 96.4%); type: functional
NCI-H460 [6] = assay: Induction of apoptosis in multidrug resistant human NCI-H460 cells assessed as early apoptotic cells at 25 uM after 72 hrs by annexin-V/propidium iodide staining-based flow cytometric analysis (reference value: 1.1%); type: functional
NCI-H460 [7] = assay: Induction of apoptosis in multidrug resistant human NCI-H460 cells assessed as late apoptotic/necrotic cells at 25 uM after 72 hrs by annexin-V/propidium iodide staining-based flow cytometric analysis (reference value: 1%); type: functional
NCI-H460 [8] = assay: Induction of apoptosis in multidrug resistant human NCI-H460 cells assessed as dead cells at 25 uM after 72 hrs by annexin-V/propidium iodide staining-based flow cytometric analysis (reference value: 1.5%); type: functional
[9] = Induction of apoptosis in human HaCaT cells assessed as live cells at 25 uM after 72 hrs by annexin-V/propidium iodide staining-based flow cytometric analysis (reference value: 96.8%); type: cell-based; details: read-out: Activity
HaCaT [10] = assay: Induction of apoptosis in human HaCaT cells assessed as early apoptotic cells at 25 uM after 72 hrs by annexin-V/propidium iodide staining-based flow cytometric analysis (reference value: 0.2%); type: cell-based
HaCaT [11] = assay: Induction of apoptosis in human HaCaT cells assessed as late apoptotic/necrotic cells at 25 uM after 72 hrs by annexin-V/propidium iodide staining-based flow cytometric analysis (reference value: 0.2%); type: cell-based
HaCaT [12] = assay: Induction of apoptosis in human HaCaT cells assessed as dead cells at 25 uM after 72 hrs by annexin-V/propidium iodide staining-based flow cytometric analysis (reference value: 2.8%); type: cell-based
NCI-H460 [13] = assay: Cytotoxicity against human NCI-H460 cells after 72 hrs by MTT assay; type: functional, cell-based; details: NCI-H460, 72 h
Outline: (§1)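 Seeding in 96-well plates at 1000 (NCI-H460), 2000 (NCI-H460/R) or 4000 (HaCaT) cells/well, treated after 24 h for 72 h. MTT at 0.4 mg/mL final, 4 h at 37 °C. Formazan dissolved in DMSO, absorbance read at 540 nm. Inhibition % = (1 − A treated/A untreated)×100. IC30 and IC50 obtained by linear regression.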

NCI-H460 [14] = assay: Cytotoxicity against multidrug resistant human NCI-H460 cells after 72 hrs by MTT assay; type: functional, cell-based; details: NCI-H460, 72 h; outline: as §1
HaCaT [15] = assay: Cytotoxicity against human HaCaT cells after 72 hrs by MTT assay; type: cell-based; details: for IC50: Homo sapiens, HaCaT; for IC30: human, hacat; outline: as §1
NCI-H460 [16] = assay: Induction of mitochondrial membrane potential depolarization in human NCI-H460 cells at 25 uM after 15 mins by JC1-staining-based flow cytometric analysis; type: functional, cell-based
Outline: (§2)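 Cells treated with 25 µM compound, with CDDP 5 µM as control. Stained with JC-1 for 15 min at 37 °C in a CO2 incubator, washed twice in assay buffer and resuspended in PBS. Flow cytometry read red aggregate (FL2-H) versus green monomer (FL1-H) fluorescence. Live cells were also imaged by fluorescence microscopy.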

NCI-H460 [17] = assay: Induction of mitochondrial membrane potential depolarization in multidrug resistant human NCI-H460 cells at 25 uM after 15 mins by JC1-staining-based flow cytometric analysis; type: functional, cell-based; outline: as §2
HaCaT [18] = assay: Induction of mitochondrial membrane potential depolarization in human HaCaT cells at 25 uM after 15 mins by JC1-staining-based flow cytometric analysis; type: cell-based; details: 0.25 h; outline: as §2
Candida albicans = assay: Antifungal activity against Candida albicans ATCC 10231 by broth microdilution method; type: functional
Outline: (§3)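 Broth microdilution per NCCLS. Compounds dissolved in DMSO as 10 mg/mL stock, diluted in Mueller Hinton broth (bacteria) or Sabouraud dextrose broth (fungi). Amikacin served as the positive control for bacteria and nystatin for fungi.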

Saccharomyces cerevisiae = assay: Antifungal activity against Saccharomyces cerevisiae ATCC 9763 by broth microdilution method; type: functional; outline: as §3
Aspergillus brasiliensis = assay: Antifungal activity against Aspergillus brasiliensis ATCC 16404 by broth microdilution method; type: functional; outline: as §3
[19] = Selectivity ratio of IC30/IC50 for human HaCaT cells to IC30/IC50 for human NCI-H460 cells; type: ADME, cell-based; details: HaCaT cells versus NCI-H460 cells
Outline: (§4)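 Fold threshold of 1.5 used to call selectivity to cancer cells, resistance, or selectivity to MDR cells.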

[20] = Selectivity ratio of IC30/IC50 for human HaCaT cells to IC30/IC50 for multidrug resistant human NCI-H460 cells; type: ADME, cell-based; details: HaCaT cells versus multidrug resistant NCI-H460 cells; outline: as §4
NCI-H460 [21] = assay: Induction of superoxide anion generation in human NCI-H460 cells at 25 uM after 72 hrs by DHE staining-based flow cytometric analysis relative to control; type: functional, cell-based
Outline: (§5)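 Seeded as for cell death (50,000 or 100,000 cells/well), treated 72 h at 25 µM, with CDDP 5 µM as control. Adherent cells trypsinized and loaded with 1 µM DHE for 30 min at 37 °C in the dark, then washed twice in PBS. Flow cytometry at ex 488/em 585 nm (FL2-H). Mean fluorescence intensity corrected for autofluorescence and compared with untreated control.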

NCI-H460 [22] = assay: Induction of superoxide anion generation in multidrug resistant human NCI-H460 cells at 25 uM after 72 hrs by DHE staining-based flow cytometric analysis relative to control; type: functional, cell-based; outline: as §5
HaCaT [23] = assay: Induction of superoxide anion generation in human HaCaT cells at 25 uM after 72 hrs by DHE staining-based flow cytometric analysis relative to control; type: cell-based; outline: as §5
NCI-H460 [24] = assay: Selectivity ratio of IC30/IC50 for human NCI-H460 cells to IC30/IC50 for multidrug resistant human NCI-H460 cells; type: functional; outline: as §4

SMILES | Activity (NCI-H460 [1]) [%] | Activity (NCI-H460 [2]) [%] | Activity (NCI-H460 [3]) [%] | Activity (NCI-H460 [4]) [%] | Activity (NCI-H460 [5]) [%] | Activity (NCI-H460 [6]) [%] | Activity (NCI-H460 [7]) [%] | Activity (NCI-H460 [8]) [%] | viability at 72 h, 25 µM [9] [%] | Activity (HaCaT [10]) [%] | Activity (HaCaT [11]) [%] | Activity (HaCaT [12]) [%] | IC30 (NCI-H460 [13]) [µM] | IC50 (NCI-H460 [13]) [µM] | IC30 (NCI-H460 [14]) [µM] | IC50 (NCI-H460 [14]) [µM] | IC50 (HaCaT [15]) [µM] | IC30 (HaCaT [15]) [µM] | selectivity ratio [19] | Activity (NCI-H460 [22]) | also measured
CC(C)(C)C1=CC(=O)C=CC1=O | 95.2 | 0.5 | 0.5 | 3.8 | 95.2 | 0.5 | 1.2 | 3.1 | 86.8 | 1.9 | 3.8 | 7.5 | > 100 | > 100 | 31 | 72 | 95 | 41 |  |  | Activity (NCI-H460 [16]): inactive; Activity (NCI-H460 [17]): inactive; Activity (HaCaT [18]): Non-toxic
CCCCCCCCNC1=CC(=O)C=C(C(C)(C)C)C1=O | 54.9 | 0.2 | 2.9 | 42 | 61.4 | 0.1 | 2.1 | 36.4 | 77 | 0.6 | 2.6 | 19.8 | 5 | 20 | 8 | 21 | 30 | 18 | ≤ 1.5 | Active | MIC (Candida albicans): 67 µM (≈ 19.5 µg/mL); MIC (Saccharomyces cerevisiae): 539 µM (≈ 157 µg/mL); MIC (Aspergillus brasiliensis): 2150 µM (≈ 626 µg/mL); selectivity ratio [20]: ≤ 1.5; Activity (NCI-H460 [21]): inactive; Activity (HaCaT [23]): Non-toxic; Activity (NCI-H460 [16]): Active; Activity (NCI-H460 [17]): Active; Activity (HaCaT [18]): Non-toxic
CC1=CCC[C@H]2[C@](C)(CC3=CC(=O)C=CC3=O)[C@@H](C)CC[C@]12C [AVARONE] | 74 | 3.4 | 16.3 | 6.3 | 65.8 | 2.6 | 22.7 | 8.9 | 78.3 | 2.5 | 10.1 | 9.1 | 36 | 84 | 10 | 24 | 37 | 16 | ≤ 1.5 | Active | selectivity ratio [20]: ≤ 1.5; Activity (NCI-H460 [21]): Active
CC1=CCC[C@H]2[C@](C)(CC3=CC(=O)C=C(NCCc4ccccc4)C3=O)[C@@H](C)CC[C@]12C | 71.7 | 0.1 | 0.2 | 28 | 53 | 1.2 | 3.5 | 42.3 | 58.1 | 0.2 | 0.4 | 41.3 | 14 | 21 | 6 | 11 | 23 | 18 | ≤ 1.5 | Active | selectivity ratio [20]: ≤ 1.5; selectivity ratio (NCI-H460 [24]): <=1.5; Activity (HaCaT [23]): Toxic
CCCCCCCCNC1=CC(=O)C=C(C[C@]2(C)[C@@H](C)CC[C@]3(C)C(C)=CCC[C@@H]23)C1=O | 95.7 | 0.1 | 0.3 | 3.9 | 92.6 | 0 | 0.1 | 7.3 | 85.3 | 0.3 | 0.6 | 13.8 | 21 | 38 | 13 | 35 | 17 | 13 |  | Active | Activity (NCI-H460 [21]): inactive; Activity (HaCaT [23]): Toxic
